# Assay outcomes as filed in PubChem.
# H69AR growth 86K = blocks growth of human H69AR lung tumor cells; viability, % at 10 µM; AID 598; H69AR lung tumor viability, ATP luminescence, 72 h; hits give low values; 85,000 compounds, 6% hits;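 active = viability at or below 40%; inactive = viability above 40%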;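 note: multidrug resistant small cell line overexpressing MRP-1 efflux transporter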
# Jurkat viability = cytotoxicity toward Jurkat cells; Jurkat E6.1 viability, ATP luminescence, 48 h; inhibition, % at 4 µM; 56,000 compounds, 1.2% hits; AID 463;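 active = inhibition above the mean inhibition of all tested compounds plus 3 SD, cut at about 28% in these data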
# PTK2B oligo ant = Pyk2 (human) oligomerization antagonism. Q14289. Q293 cells, Pyk2 FERM NanoBiT luminescence; hits give low values. z-score (the deposit names both 25 µM and 10 µM). 99,000 compounds, 0.83% hits;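 active = Z-score of -3 or lower, scaled per plate to the spread of control and sample wells; inactive = z-score above -3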;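 note: negative z-score means lost luminescence so less FERM oligomerization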
# Lung fibro prol = blocks proliferation of human lung fibroblasts; LL 47 human lung fibroblast viability, ATP luminescence; hits give low values; viability, % at 10 µM; 85,000 compounds, 1.1% hits;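 active = viability at or below 50% in the single dose screen; inactive = viability above 50%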;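 note: compound exposure lasted 72 h before the ATP readout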
#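 material = human LL 47 lung fibroblast cells | dosing = compounds added from tenfold dosing solution, 0.1% DMSO final | timing = overnight cell rest, 72 h compound treatment at 37 °C | measured by = CellTiter-Glo luminescence measuring cellular ATP | evaluation = % viability versus median cells-only luminescence | control set = cell-only wells, no compound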
# MT1-MMP txn act = MT1-MMP promoter transcription activation. HT1080 MT1-MMP promoter luciferase reporter, luminescence, overnight; hits give high values. activation factor at 10 µM. 86,000 compounds, 0.16% hits. AID 750;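 active = activation factor of at least 2 for MT1-MMP transcription at 10 µM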
# HUVEC prolif 384 = human endothelial cell proliferation inhibition. HUVEC proliferation, CellTiter-Glo luminescence, 72 h; hits give low values. viability, % at 10 µM (by protocol). 86,000 compounds, 1.1% hits;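 active = viability at or below 30%; inactive = viability above 30%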
# A number is an active result; 0 = inactive; - = not tested or not shown. An excerpt weighted towards active compounds, which were near 5.9% of everything screened.
SMILES,H69AR growth 86K,Jurkat viability,PTK2B oligo ant,Lung fibro prol,MT1-MMP txn act,HUVEC prolif 384
Cc1cc(=O)[nH]c(SCC(=O)O)c1C#N,0,-,0,0,0,0
CCn1c2ccccc2c2cc(NC(=O)C3CCN(S(=O)(=O)c4cccs4)CC3)ccc21,21,-,0,0,-,0
CCN(CC)CCNC(=O)c1c(O)c2cccc3c2n(c1=O)CCC3,31,0,0,0,0,0
COc1ccc(NC(=O)CSc2nc3c(c(=O)n2-c2ccccc2)SCC3)c(OC)c1,8.2,-,0,0,0,0
COc1cc(C2c3c(n[nH]c3C)C(=O)N2c2ccc(Br)cc2)ccc1O (centres undefined),0,0,0,0,0,0
CC(=O)Nc1ccc(NC(C)=C(C#N)C#N)cc1,-,-,0,-,-,-
COC(=O)/C=C/S(=O)(=O)c1ccc(NC(C)=O)cc1,1.0,71,0,-,0,0
Cc1onc(-c2ccccc2Cl)c1C(=O)Nc1sc2c(c1C(N)=O)CCC(C)C2 (centres undefined),0,-,0,0,0,0
Nc1ccc2nc(-c3ccc(Cl)cc3)[nH]c2c1,17,0,-,0,-,0
COc1ccc(C2CC(=O)C3=C(C2)Nc2ncnn2C3c2ccccc2C)c(OC)c1 (centres undefined),0,0,-3.6,0,0,0
CCOC(=O)C(NC(C)=O)(Nc1ccc(S(=O)(=O)Nc2ccncn2)cc1)C(F)(F)F (centres undefined),0,-,0,0,0,0
Oc1ccc(COCc2ccccc2)c2cccnc12,1.6,68,0,14,0,0
C=CCCCCCCCCC(=O)NNC1=CC(=O)CC(C)(C)C1,0,-,0,0,0,0
CCN(CC)c1nc(-c2cccc(OC)c2O)nc2ccccc12,0,-,0,0,0,0
COC(=O)c1ccc(CSc2nc3c(cnn3-c3ccc(C)cc3)c(=O)[nH]2)o1,20,0,0,0,0,29
CCOC(=O)c1cnn(-c2sc(C(=O)OCC)c(C)c2C(=O)OCC)c1N,24,0,0,0,0,0
CCOc1ccc2ccccc2c1C(=O)N1CCN(c2ccccc2)CC1,15,85,0,0,0,0
O=C(NCc1ccco1)C(c1ccco1)N(Cc1cccs1)C(=O)Cn1nnc2ccccc21 (centres undefined),0,-,-3.82,0,0,0
CC(=O)OCC1OC(Sc2cccc3cccnc23)C(OC(C)=O)C(OC(C)=O)C1OC(C)=O (centres undefined),-,-,0,-,-,-
CN(c1cccc(Cl)c1)S(=O)(=O)c1cccc(C(=O)NC2=NCCS2)c1,40,-,0,0,0,0
O=C(CC(=O)c1cc(Cl)ccc1O)c1ccccc1,11.2,0,0,40.2,0,0
COc1ccc(CNc2nc3nc4c(c(=O)n3[nH]2)CCC4)cc1,0,-,0,0,0,0
CC(=O)CCS(=O)(=O)c1ccc(NC(C)=O)cc1,0.2,-,0,0,0,0
CSC1=C(C#N)C(c2ccccc2Cl)C(C(C)=O)=C(C)N1 (centres undefined),0,-,-3.1,0,0,0
CN(C)c1ccc(/C=C(\C#N)C(=O)Nc2nc3c(s2)CCN(Cc2ccccc2)C3)cc1,2.4,-,0,0,0,24
SMILES,H69AR growth 86K,Jurkat viability,PTK2B oligo ant,Lung fibro prol,MT1-MMP txn act,HUVEC prolif 384
O=C(O)CCSc1nc(C(F)(F)F)cc(=O)n1-c1ccccc1,-,-,0,-,-,-
Cc1nc2ccc(NS(=O)(=O)c3ccc4c(c3)OCCO4)cc2s1,-,-,0,-,-,-
Cc1ccc(-c2noc(CCCC(=O)Nc3cccnc3)n2)cc1,0,0,0,0,0,0
COC(=O)c1ccccc1NC(=O)Cn1cc(Br)cn1,0,0,0,0,0,0
Cc1c(/C=N\NC(=O)C2COc3ccc(C(C)(C)C)cc3O2)c2ccccc2n1C (centres undefined),-,-,0,-,-,-
O=C(COc1ccc(Br)cc1)Nc1ccc([N+](=O)[O-])cn1,-,-,0,-,-,-
O=C(Nc1cccc(-c2nnc(-c3ccccc3)o2)c1)c1ccco1,15,0,0,0,0,0
CCOc1ccc(NC(=O)c2cc3c(C)nc4ccccc4c3o2)cc1,29.8,-,-,0,-,0
Cc1[nH]nc(-c2ccc(O)cc2O)c1-c1ccc(Cl)cc1,0,0,0,0,0,0
Cc1cccc(N2CCN(C(=O)c3cn(C)c(=O)c4c3c3ccccc3n4C)CC2)c1C,31.4,0,0,0,0,0
COc1cc(NC(=O)C2CC(=O)NC3=C2C(=O)CCC3)c(OC)cc1Cl (centres undefined),0,-,0,0,0,0
CCN(CC)C(=O)CSc1nc(N)c(C#N)c(-c2cccs2)c1C#N,0,-,0,0,0,0
COc1cccc(C2=NOC(C(=O)NC(C)C)C2)c1 (centres undefined),0,0,0,0,0,0
Cc1cc(C)c2c(-n3cccc3)c(C(=O)O)sc2n1,0,0,0,0,0,0
CCc1cc(-c2n[nH]c(C)c2Oc2ccc(C(C)C)cc2)c(O)cc1O,1.1,-,0,0,0,2.5
COc1ccc(N2CCN(C(=O)c3c(-c4ccccc4)noc3C)CC2)cc1,0,0,-,0,0,0
Cc1ccc(C(=O)CSc2nnc(-c3c[nH]c4ccccc34)o2)cc1,-,-,0,-,-,-
Cc1cc2nc(C3CCN(CC4COc5ccccc5O4)CC3)[nH]c2cc1C (centres undefined),33,0,0,0,0,5.9
Cc1ccc(S(=O)(=O)Nc2cc(C(=O)NCCN3CCCC3)ccc2N2CCCCC2)cc1,0,0,0,0,0,28
OCc1ccc(O)c2ncccc12,22,-,0,28,0,0
CCOC(=O)CSC1=C(C#N)C(c2ccco2)C(C(=O)Nc2cccc(C(F)(F)F)c2)=C(C)N1 (centres undefined),0,0,0,0,0,0
O=C(OC(C(=O)NCC1CCCO1)c1ccc(F)cc1)c1cccs1 (centres undefined),-,-,0,-,-,-
CCOc1ccc(-c2cc(CCCC(=O)Nc3cccc(OC)c3)no2)cc1,23,91,-,0,0,0
O=S1(=O)Nc2c(ccc3cccnc23)-c2ccccc21,-,67,0,-,-,-
CC1CCCCN1CCNC(=O)c1cc2c(=O)n(C)c3ccccc3c2n1C (centres undefined),0,0,-,0,0,0
CCOc1ccccc1C(=O)N1CCN(c2cccc(Cl)c2)CC1,31,98,0,0,0,0
Cc1ccc(NC(=O)c2nnn(CC(=O)Nc3ccccc3)c2N)cc1C,25,0,0,0,0,0
CCOC(=O)c1c(C)[nH]c(C(C)=O)c1C,0,0,0,0,0,0
CCCc1nc2ccccc2c(=O)n1NC(=O)c1c(O)c2cccc3c2n(c1=O)CCC3,18,0,0,0,0,0
